Source: publication PMC5615155 (Toxicology Reports, 2017)
Entries after “also recorded” stand apart in the source; their conditions may differ.

Columns and labels:
[1] = test system: S. typhimurium strains TA98, TA100, TA1535, TA1537; assay: bacterial reverse mutation test; assay type: cell-based
Summary of the method: (§1)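 GLP plate-incorporation Ames test per OECD 471 with S. typhimurium TA98, TA100, TA1535, TA1537 and E. coli WP2 uvrA, ± Aroclor 1254-induced male rat liver S9. An initial toxicity-mutation phase (1.5–5000 μg/plate) set the range for the confirmatory assay at 100, 333, 1000, 3333 and 5000 μg/plate. Negative and positive controls were included. Toxicity and precipitate were noted.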

CYP1A2 = target: T1, CYP1A2 (Homo sapiens, UniProt P05177); assay: CYP inhibition, spectrofluorimetric; assay type: biochemical; details: recombinant human CYP1A2 expressed in insect Sf9 cells
T1 sequence (P05177 1-516): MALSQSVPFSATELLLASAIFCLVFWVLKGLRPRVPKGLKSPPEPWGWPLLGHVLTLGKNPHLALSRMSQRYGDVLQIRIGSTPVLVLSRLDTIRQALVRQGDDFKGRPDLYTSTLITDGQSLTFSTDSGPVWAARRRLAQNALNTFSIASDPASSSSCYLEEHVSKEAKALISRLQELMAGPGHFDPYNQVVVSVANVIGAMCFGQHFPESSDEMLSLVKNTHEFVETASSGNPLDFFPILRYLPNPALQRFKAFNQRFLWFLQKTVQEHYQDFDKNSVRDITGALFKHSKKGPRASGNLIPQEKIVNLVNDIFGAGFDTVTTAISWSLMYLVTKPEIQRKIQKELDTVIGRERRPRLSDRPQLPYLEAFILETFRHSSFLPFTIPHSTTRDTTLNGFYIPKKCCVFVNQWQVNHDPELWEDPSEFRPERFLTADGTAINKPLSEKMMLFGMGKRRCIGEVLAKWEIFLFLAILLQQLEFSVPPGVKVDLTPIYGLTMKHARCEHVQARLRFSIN
Summary of the method: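 Inhibition was assayed with recombinant human CYP isoforms expressed in insect Sf9 cells. Turnover of spectrofluorimetric substrates was read by fluorescence. Test compound was tested at a single concentration of 10 μM.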

[2] = test system: human peripheral blood lymphocytes (HPBL); assay: in vitro micronucleus test; assay type: cell-based
Summary of the method: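 HPBL micronucleus test per OECD 487, GLP. Exposures: 4 h −S9, 4 h +S9 (Aroclor 1254-induced male rat liver), 24 h −S9. DMSO solvent; positive controls vinblastine (−S9) and cyclophosphamide (+S9). 4 h cultures were washed, then 20 h in cytochalasin B 6.0 μg/mL. Dose range from preliminary toxicity test (0.2–2000 μg/mL). Duplicate cultures: CBPI from ≥1000 cells; ≥2000 binucleated cells scored.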

[3] = cited from earlier work
[4] = in vitro microsomal metabolism; assay type: in vitro ADME, human; details: 10 μM, 0.5 mg/mL, +NADPH, 120 min
E. coli strain WP2 uvrA = assay: bacterial reverse mutation test; assay type: cell-based; details: 100–5000 μg/plate, plate incorporation, ±S9
Summary of the method: as §1

[5] = test system: 68 receptor binding assays for GPCRs, ion channels, nuclear receptors, transporters; assay: receptor lead profiling panel; details: 10 μM
hERG = hERG (Homo sapiens, UniProt Q12809); assay: hERG electrophysiology; assay type: cell-based
[6] = dose range-finding developmental toxicity study; assay type: in vivo, Crl:CD(SD) rats
[7] = definitive developmental toxicity study; assay type: in vivo, Crl:CD(SD) rats
Summary of the method: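 For the definitive developmental toxicity study, bred female Sprague-Dawley rats, 25/group, were given the sulfate salt of the test compound by oral gavage at 250, 500 or 1000 mg/kg bw/day, with a control group. Per litter, corpora lutea, implantation sites, pre- and post-implantation loss, live and dead fetuses, resorptions (early/late), fetal sex and fetal body weight were recorded.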

Chain of hERG (Q12809 whole entry): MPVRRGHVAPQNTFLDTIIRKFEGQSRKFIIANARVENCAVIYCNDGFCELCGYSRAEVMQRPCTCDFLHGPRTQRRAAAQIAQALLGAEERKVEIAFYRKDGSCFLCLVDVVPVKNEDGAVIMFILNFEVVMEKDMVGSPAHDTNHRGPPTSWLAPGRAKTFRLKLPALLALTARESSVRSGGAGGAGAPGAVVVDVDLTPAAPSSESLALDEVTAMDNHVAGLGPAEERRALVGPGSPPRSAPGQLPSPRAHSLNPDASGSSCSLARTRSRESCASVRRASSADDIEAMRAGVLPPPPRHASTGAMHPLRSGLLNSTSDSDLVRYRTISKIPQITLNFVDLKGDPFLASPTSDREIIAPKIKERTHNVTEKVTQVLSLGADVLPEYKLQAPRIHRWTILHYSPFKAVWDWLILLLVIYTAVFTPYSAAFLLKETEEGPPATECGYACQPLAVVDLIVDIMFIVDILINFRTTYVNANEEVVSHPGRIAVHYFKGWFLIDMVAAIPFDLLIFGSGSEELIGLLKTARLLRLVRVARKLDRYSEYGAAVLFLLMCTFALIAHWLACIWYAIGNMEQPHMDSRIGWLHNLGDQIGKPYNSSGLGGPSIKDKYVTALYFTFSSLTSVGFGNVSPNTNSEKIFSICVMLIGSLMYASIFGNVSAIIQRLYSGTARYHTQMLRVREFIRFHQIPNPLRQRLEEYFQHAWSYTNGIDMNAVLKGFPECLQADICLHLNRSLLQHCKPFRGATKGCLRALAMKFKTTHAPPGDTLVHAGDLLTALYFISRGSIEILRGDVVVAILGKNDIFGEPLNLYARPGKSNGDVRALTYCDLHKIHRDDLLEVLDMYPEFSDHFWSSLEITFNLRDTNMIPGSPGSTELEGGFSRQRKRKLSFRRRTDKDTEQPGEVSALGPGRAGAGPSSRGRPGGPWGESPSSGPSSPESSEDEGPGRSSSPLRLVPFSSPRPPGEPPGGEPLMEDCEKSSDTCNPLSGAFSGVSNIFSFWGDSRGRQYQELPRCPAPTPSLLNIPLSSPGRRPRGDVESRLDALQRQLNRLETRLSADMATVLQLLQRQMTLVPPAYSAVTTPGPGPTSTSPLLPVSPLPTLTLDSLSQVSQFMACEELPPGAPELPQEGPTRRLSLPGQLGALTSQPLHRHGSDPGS

In the case of Cc1cc(C(=O)NC(C)(C)COc2cccc3c2C(N)=NS(=O)(=O)N3)cc(C)n1 [S2218, N-(1-((4-amino-2,2-dioxido-1H-benzo[c][1,2,6]thiadiazin-5-yl)oxy)-2-methylpropan-2-yl)-2,6-dimethylisonicotinamide], the “Reverse mutation (in vitro), result” value ([1]; 100–5000 μg/plate, plate incorporation, ±S9) is reported as “not found to be mutagenic; also recorded: Negative”, the “cytotoxicity (background lawn / revertant colonies)” value ([1]; all tester strains, ±S9, up to 5000 μg per plate) is reported as “No cytotoxicity” and the “concentration at which precipitate was observed” value ([1]; confirmatory mutagenicity assay) is reported as ≥ 3333 μg per plate. The “concentration at which precipitate was observed” value ([1]; initial toxicity-mutation assay) was 5000 μg per plate, the inhibition at 10 μM (CYP1A2) was ≤ 7% and the “Micronucleus formation (in vitro), result” value ([2]; 250–1000 μg/mL, 24 h exposure, −S9) was “negative for the induction of micronuclei”. For the same compound, the “Micronucleus formation (in vitro), result” value ([2]; 500–2000 μg/mL, 4 h exposure, ±S9) was “neither clastogenic nor aneugenic; also recorded: negative for the induction of micronuclei”, the “cytotoxicity (55 ± 5% CBPI relative to vehicle control)” value ([2]; micronucleus assay, any dose, three treatment conditions) was “not observed” and the “concentration with visible precipitate” value ([2]; non-activated 24 h exposure) was ≥ 1000 µg/mL. For the same compound, the “concentration with visible precipitate” value ([2]; non-activated and S9-activated 4 h exposure) was 2000 µg/mL, the “water solubility at low pH vs S6973 and S617” value [3] was “improved water solubility at low pH” and the “% MS (EIC) peak area of parent relative to time 0” value [4] was 98.4 ± 0.4%. The “Reverse mutation (in vitro), result” value (E. coli strain WP2 uvrA) was “not mutagenic; also recorded: Negative”, the “inhibition or stimulation in lead profiling receptor screen” value [5] was < 50% and the inhibition at 10 μM (hERG) was < 10%.
For Cc1cc(C(=O)NC(C)(C)COc2cccc3c2C(N)=NS(=O)(=O)N3)cc(C)n1.O=S(=O)(O)O [S8069], the “external developmental malformations or variations in fetuses” value ([6]; 125–1000 mg/kg bw/day) was “No external developmental malformations or variations were observed”, the Findings ([6]; 125–1000 mg/kg bw/day oral gavage, GD 6–20) was “No maternal toxicity or effect on intrauterine growth up to 1000 mg/kg bw/day” and the “Corpora Lutea” value ([7]; 250 mg/kg bw/d, Mean) was 15.1. For the same compound, the “Dead Fetuses” value ([7]; 250 mg/kg bw/d, Mean) was 0.0, the “Fetal Wt.” value ([7]; 250 mg/kg bw/d, Mean) was 5.9 g and the “Fetuses, Sex F” value ([7]; 250 mg/kg bw/d, Mean) was 7.2. For the same compound, the “Fetuses, Sex M” value ([7]; 250 mg/kg bw/d, Mean) was 6.6, the “Implant. Sites” value ([7]; 250 mg/kg bw/d, Mean) was 14.8 and the “Post-Implant. Loss” value ([7]; 250 mg/kg bw/d, Mean) was 1.0. For the same compound, the “Pre-Implant. Loss” value ([7]; 250 mg/kg bw/d, Mean) was 0.4, the “Resorptions, Early” value ([7]; 250 mg/kg bw/d, Mean) was 1.0 and the “Resorptions, Late” value ([7]; 250 mg/kg bw/d, Mean) was 0.0. For the same compound, the “Viable Fetuses” value ([7]; 250 mg/kg bw/d, Mean) was 13.8, the “Corpora Lutea” value ([7]; 250 mg/kg bw/d, Total) was 363 and the “Dead Fetuses” value ([7]; 250 mg/kg bw/d, Total) was 0. The “Fetuses, Sex F” value ([7]; 250 mg/kg bw/d, Total) was 173, the “Fetuses, Sex M” value ([7]; 250 mg/kg bw/d, Total) was 158 and the “Implant. Sites” value ([7]; 250 mg/kg bw/d, Total) was 354. For the same compound, the “Post-Implant. Loss” value ([7]; 250 mg/kg bw/d, Total) was 23, the “Pre-Implant. Loss” value ([7]; 250 mg/kg bw/d, Total) was 9 and the “Resorptions, Early” value ([7]; 250 mg/kg bw/d, Total) was 23. For the same compound, the “Resorptions, Late” value ([7]; 250 mg/kg bw/d, Total) was 0, the “Viable Fetuses” value ([7]; 250 mg/kg bw/d, Total) was 331 and the “Corpora Lutea” value ([7]; 500 mg/kg bw/d, Mean) was 16.1. For the same compound, the “Dead Fetuses” value ([7]; 500 mg/kg bw/d, Mean) was 0.0, the “Fetal Wt.” value ([7]; 500 mg/kg bw/d, Mean) was 5.6 g and the “Fetuses, Sex F” value ([7]; 500 mg/kg bw/d, Mean) was 8.2. For the same compound, the “Fetuses, Sex M” value ([7]; 500 mg/kg bw/d, Mean) was 6.6, the “Implant. Sites” value ([7]; 500 mg/kg bw/d, Mean) was 15.4 and the “Post-Implant. Loss” value ([7]; 500 mg/kg bw/d, Mean) was 0.7. For the same compound, the “Pre-Implant. Loss” value ([7]; 500 mg/kg bw/d, Mean) was 0.7, the “Resorptions, Early” value ([7]; 500 mg/kg bw/d, Mean) was 0.7 and the “Resorptions, Late” value ([7]; 500 mg/kg bw/d, Mean) was 0.0. For the same compound, the “Viable Fetuses” value ([7]; 500 mg/kg bw/d, Mean) was 14.7, the “Corpora Lutea” value ([7]; 500 mg/kg bw/d, Total) was 370 and the “Dead Fetuses” value ([7]; 500 mg/kg bw/d, Total) was 0. The “Fetuses, Sex F” value ([7]; 500 mg/kg bw/d, Total) was 188, the “Fetuses, Sex M” value ([7]; 500 mg/kg bw/d, Total) was 151 and the “Implant. Sites” value ([7]; 500 mg/kg bw/d, Total) was 355. The “Post-Implant. Loss” value ([7]; 500 mg/kg bw/d, Total) was 16, the “Pre-Implant. Loss” value ([7]; 500 mg/kg bw/d, Total) was 15 and the “Resorptions, Early” value ([7]; 500 mg/kg bw/d, Total) was 16. For the same compound, the “Resorptions, Late” value ([7]; 500 mg/kg bw/d, Total) was 0, the “Viable Fetuses” value ([7]; 500 mg/kg bw/d, Total) was 339 and the “malformations, fetuses (litters)” value ([7]; 500 mg/kg bw/day) was 4(4). The “skeletal malformations, fetuses (litters)” value ([7]; 500 mg/kg bw/day) was 3(3), the “visceral malformations, fetuses (litters)” value ([7]; 500 mg/kg bw/day) was 3(3) and the “Corpora Lutea” value ([7]; 1000 mg/kg bw/d, Mean) was 15.1. For the same compound, the “Dead Fetuses” value ([7]; 1000 mg/kg bw/d, Mean) was 0.0, the “Fetal Wt.” value ([7]; 1000 mg/kg bw/d, Mean) was 5.6 g and the “Fetuses, Sex F” value ([7]; 1000 mg/kg bw/d, Mean) was 7.0. The “Fetuses, Sex M” value ([7]; 1000 mg/kg bw/d, Mean) was 7.3, the “Implant. Sites” value ([7]; 1000 mg/kg bw/d, Mean) was 14.6 and the “Post-Implant. Loss” value ([7]; 1000 mg/kg bw/d, Mean) was 0.3. For the same compound, the “Pre-Implant. Loss” value ([7]; 1000 mg/kg bw/d, Mean) was 0.6, the “Resorptions, Early” value ([7]; 1000 mg/kg bw/d, Mean) was 0.3 and the “Resorptions, Late” value ([7]; 1000 mg/kg bw/d, Mean) was 0.0. The “Viable Fetuses” value ([7]; 1000 mg/kg bw/d, Mean) was 14.3, the “Corpora Lutea” value ([7]; 1000 mg/kg bw/d, Total) was 348 and the “Dead Fetuses” value ([7]; 1000 mg/kg bw/d, Total) was 0. For the same compound, the “Fetuses, Sex F” value ([7]; 1000 mg/kg bw/d, Total) was 160, the “Fetuses, Sex M” value ([7]; 1000 mg/kg bw/d, Total) was 168 and the “Implant. Sites” value ([7]; 1000 mg/kg bw/d, Total) was 335. For the same compound, the “Post-Implant. Loss” value ([7]; 1000 mg/kg bw/d, Total) was 7, the “Pre-Implant. Loss” value ([7]; 1000 mg/kg bw/d, Total) was 13 and the “Resorptions, Early” value ([7]; 1000 mg/kg bw/d, Total) was 7. For the same compound, the “Resorptions, Late” value ([7]; 1000 mg/kg bw/d, Total) was 0, the “Viable Fetuses” value ([7]; 1000 mg/kg bw/d, Total) was 328 and the “malformations, fetuses (litters)” value ([7]; 1000 mg/kg bw/day) was 1(1). For the same compound, the “visceral malformations, fetuses (litters)” value ([7]; 1000 mg/kg bw/day) was 1(1), the “females with rales 1 h following dose” value ([7]; 1000 mg/kg bw/day, GD 8–17) was 6 and the “females with salivation at time of dose” value ([7]; 1000 mg/kg bw/day, GD 12–16) was 4. For the same compound, the “mean maternal body weight loss” value ([7]; 1000 mg/kg bw/day, Gestation Day 8–9) was 2 g and the external malformations ([7]; test article-treated groups) was “no external malformations observed”.
